# The list is not random: actives were taken first. Their share in the collection is about 9.5%.
# Jurkat tox 60K: cytotoxicity toward Jurkat cells | AID 463 | 1.2% of 56,000 active | Jurkat E6.1 viability, ATP luminescence, 48 h | inhibition, % at 4 µM;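 active means inhibition above the mean inhibition of all tested compounds plus 3 SD, cut at about 28% in these data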
# M1 antagonist: M1 muscarinic receptor (rat) antagonism | P08482 | CHO-M1 cells, Fluo-4 calcium, ACh EC80 antagonist mode; active compounds read low | B-score at 10 µM | 3.4% of 64,000 active | AID 628;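 active means calcium fluorescence response, raw or row-and-column corrected B-score, differing from the plate sample mean either way at a set confidence level, mostly lower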
# D1 mod: D1 dopamine receptor (human) allosteric modulation; B-score at 10 µM; 5.9% of 58,000 active; HEK293 D1, CRE-luciferase, dopamine EC30 potentiation; actives deviate in either direction; AID 641;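 active means luminescence count or its row- and column-corrected plate score outside the 99.7% band of the plate's sample wells, on either side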
# Target sequence (P21728 whole entry, looked up): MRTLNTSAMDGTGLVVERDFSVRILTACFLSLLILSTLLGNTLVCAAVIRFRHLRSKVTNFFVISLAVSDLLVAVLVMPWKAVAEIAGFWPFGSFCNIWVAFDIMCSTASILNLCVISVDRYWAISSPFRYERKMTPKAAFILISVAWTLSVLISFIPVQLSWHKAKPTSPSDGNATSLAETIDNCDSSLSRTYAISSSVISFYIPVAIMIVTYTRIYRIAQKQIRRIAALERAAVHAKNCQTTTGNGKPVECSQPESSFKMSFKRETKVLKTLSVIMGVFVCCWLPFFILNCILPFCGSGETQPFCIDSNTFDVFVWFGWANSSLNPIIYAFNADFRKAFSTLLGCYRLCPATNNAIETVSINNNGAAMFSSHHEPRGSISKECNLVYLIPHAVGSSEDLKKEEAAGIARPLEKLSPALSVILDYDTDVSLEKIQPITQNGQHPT
# mHtt clearance: mutant huntingtin protein clearance | HeLa Exon1htt(103Q)mCFP, aggregate imaging; zero = plate's median compound well | inhibition, % at 1.5 µM | 0.42% of 47,000 active;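 active means inhibition of aggregate fluorescence above about 70%, also judged a hit by eye on the cell image, limit read from the data, passing the limit was not always enough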;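 further: cells exposed to compound for three days before fixation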
# M1 ag: agonists of M1 muscarinic receptor. CHO-M1 cells, Fluo-4 calcium fluorescence, agonist mode; active compounds read high. B-score at 10 µM. 3% of 64,000 active;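 active means fluorescence rise, raw or as B-score row- and column-corrected plate score, outside the 99.7% band of its plate's samples, either direction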
# HEK293 NFkB inh: inhibitors of the PMA/ionomycin-induced NF-kB reporter in HEK293 cells. 0.21% of 62,000 active. HEK-293 NF-kB luciferase reporter, luminescence. inhibition, % at 3 µM;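 active means inhibition above the mean of all tested compounds plus 3 SD, cut at about 40% in these data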;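 further: 0% = stimulated DMSO wells and 100% = 10 µM reference inhibitor 5653914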
#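 Timing: 1 h pretreatment, 16 h stimulation, 37 °C; system: HEK-293 cells with stable firefly luciferase reporter driven by four HIV NF-kB elements; doses: 3 µM once, 0.30% DMSO; measured by: luciferase luminescence; control set: DMSO and 10 µM reference inhibitor; repeats: single test; reagent: PMA plus ionomycin mix as NF-kB-activating stimulus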
# The depositor's hits bear a star; nt = no result given.
SMILES,Jurkat tox 60K,M1 antagonist,D1 mod,mHtt clearance,M1 ag,HEK293 NFkB inh
O=C(c1cc(-c2cccc(O)c2)on1)N1CCOCC1,4,-0.71,-5*,nt,0.13,18
Cc1cccc(C)c1NC(=O)C1(NC(=O)C2CCCN2C(=O)OC(C)(C)C)CCCCC1 (centres undefined),5,0.49,-1.4,nt,-0.87,19
O=C(c1ccccc1)N(CCN1CCOCC1)C1(C(=O)Nc2ccccc2)CCCCC1,5,-0.23,0.051,nt,0.93,14
CC(C)C(NS(=O)(=O)c1cccs1)C(=O)N1CCc2ccccc2C1 (centres undefined),-3,0.41,-0.13,4,-0.6,28
CCn1c(SC)nc2c(c1=O)SC(C)C2 (centres undefined),-3,-0.11,2.2,nt,0.16,11
CCOc1ccc(OCc2ccc(C(=O)OCc3ccccn3)o2)cc1,3,nt,nt,nt,nt,-47
O=c1c2ccccc2ncn1Cc1nc2ccccc2s1,nt,0.72,0.025,nt,-1.1,20
CCc1cc2c(=O)c(-c3ccc4c(c3)OCCO4)coc2cc1OC(=O)c1ccco1,-12,-0.00042,-2.9*,43,0.037,16
Cn1c(CCCNC(=O)c2ccccc2)nc2ccccc21,nt,1.5,-3.5*,45,-0.89,-5
O=C(NC1=NCCS1)c1cc2ccccc2o1,-2,0.31,-4.6*,2,-0.37,-9
COc1ccc(N2CCN(/C(=N\S(=O)(=O)c3ccccc3)Nc3nc(C)cc(C)n3)CC2)cc1,-8,0.55,0.47,nt,0.25,-6
COc1ccccc1N1CCN(CC(O)COc2c(OC)cccc2OC)CC1 (centres undefined),8,0.0025,-4.6*,-26,1.1,16
CCN(CC)c1ccc(NC(=O)c2ccccc2F)cc1,57*,-0.016,-5*,nt,2.1,-28
Cc1ccc(NC(=O)c2cc(-c3cccc(O)c3)on2)cc1C,1,-0.19,-0.5,-104,-0.032,-9
CCOC(=O)Nc1ccc2c(c1)N(C(=O)CCN1CCN(CCO)CC1)c1ccccc1S2,nt,nt,nt,4,nt,nt
CCOC(=O)CS(=O)(=O)c1nc(-c2ccc(F)cc2)cc(C(F)(F)F)n1,34*,0.051,-0.11,nt,4.4*,14
CCOCCCNC(=O)c1ccc(CS(=O)(=O)Cc2ccc(C)cc2)o1,6,0.4,-0.52,14,-0.95,5
O=C1OCCC1Sc1nnc(-c2ccc3c(c2)OCO3)n1-c1ccccc1 (centres undefined),6,0.86,-3.8*,-12,0.025,3
Cc1nnc2ccc(Oc3ccc(-c4ccccc4)cc3)nn12,10,-1.4,-1.4,13,2.1,0
Cc1cc(C)cc(NC2=NC3(CCCCC3)N=C(N)N2)c1,66*,-0.19,-5.3*,-105,-0.057,-4
CCOC(=O)c1[nH]c(C)c(C(=O)Nc2ccc(C)cc2C)c1C,93*,-0.25,0.95,-3,0.026,24
COc1ccc(CNc2nc(NCc3ccc(OC)c(OC)c3)n(C(=O)c3cccs3)n2)cc1OC,nt,nt,nt,-15,nt,nt
O=C(CN1CCN(C(=O)c2c(F)cccc2F)CC1)Nc1ccccc1F,0,-1.2,-0.91,nt,-0.25,-2
O=C(CSc1nnc(Cc2ccccc2)n1C1CCCCC1)N1CCOCC1,-1,1.1*,1.5,28,0.85,8
O=C(NC1CCC(NC(=O)C2CCCO2)CC1)C1CCCO1 (centres undefined),-2,-0.031,0.0065,nt,0.013,12
SMILES,Jurkat tox 60K,M1 antagonist,D1 mod,mHtt clearance,M1 ag,HEK293 NFkB inh
COc1cccc(-c2cc(C(=O)Nc3cnn(Cc4ccc(F)cc4)c3)no2)c1,4,0.86,-3*,8,0.75,-1
Cc1ncsc1C(=O)NCc1ccc(N2CCCC2=O)cc1,4,-1.5,-0.45,-6,0.25,21
CS(=O)(=O)N1CCN(C(=O)c2cc(-c3ccncc3)nc3ccc(Cl)cc23)CC1,10,-0.29,-0.9,-31,0.21,11
CCN(Cc1ccncc1)C(=O)c1cccs1,-13,-0.31,0.27,1,-0.6,7
COCCn1c(SCc2ccc(C(=O)OC)o2)nc2cc(Cl)ccc2c1=O,-2,-0.38,0.13,9,0.64,7
N#Cc1c2n(c3c(=O)n(Cc4ccccc4)cnc13)CCCC2,-2,-0.019,4.6,-8,-0.044,8
COc1cccc(-n2nc(C(=O)N3CC(C)CC(C)C3)c3ccccc3c2=O)c1 (centres undefined),nt,nt,nt,31,nt,nt
CCSc1ccccc1C(=O)NCc1ccc(S(N)(=O)=O)cc1,5,-0.16,-3*,nt,0.14,18
COC(=O)c1ccc(C(=O)OC)c(NC2=NS(=O)(=O)c3ccccc32)c1,6,0.039,1,75*,0.56,11
Cc1ccc(NS(=O)(=O)c2cc(C(=O)O)ccc2Cl)c(C)c1,10,0.11,0.13,72*,0.77,2
CCOC(=O)c1c(-c2ccccc2)oc2ccc(O)c(CN3CCOCC3)c12,-2,-0.062,0.48,20,0.012,1
C/C(Cl)=C\Cn1c(NCCc2ccccc2)nc2c1c(=O)n(C)c(=O)n2C,18,0.13,-3.1*,nt,1.1,22
O=C(CCCCn1c(=O)[nH]c2ccccc2c1=O)NCCC1=CCCCC1,2,-0.54,-1,4,0.086,20
CC(C)c1nc2oc3c(NCc4ccccn4)ncnc3c2c2c1COC(C)(C)C2,1,0.42,8.7*,nt,4.6*,8
O=C(c1cccnc1)N1CCCc2ccccc21,-5,0.028,0.26,nt,-3*,8
CS(=O)(=O)NCC(c1cccnc1)N1CCN(c2ccc(F)cc2)CC1 (centres undefined),-5,0.62,-0.48,61,0.008,11
C/C(N)=C(/C#N)C(=O)CSc1nnnn1-c1ccc(C)cc1C,30*,0.68,-0.98,-45,0.56,9
N#CC(C(=O)NC1CCCCC1)c1nc2ccccc2nc1N1CCOCC1 (centres undefined),0,1.7,0.39,nt,84*,19
O=C(c1cc(-c2ccc(O)cc2)on1)N1CCc2ccccc2C1,45*,0.021,-0.69,27,-0.93,-5
Cc1ccc(-n2c(Cc3cccn3C)nnc2SCC(=O)NCc2ccc3c(c2)OCO3)cc1,5,1.2,1.7,nt,-1.1,12
CCNc1nc(N)nc(Oc2ccc(OCCOc3ccc(Cl)cc3Cl)nn2)n1,3,1.3,2.6,-25,-0.39,22
Cn1nnc2cc(C(=O)N3CCN(c4ccccc4)CC3)ccc21,-3,-0.18,nt,80*,-0.028,11
CCOC(=O)CS(=O)(=O)c1nc(-c2ccccc2)cc(C(F)(F)F)n1,55*,-2.1,0.059,-18,0.53,4
Cc1ccc(-c2nc(-c3ccccc3)no2)c(Cl)c1,-2,0.017,-8.7*,-93,0.042,24
O=C(Cn1c(C(=O)N2CCN(C3CCCC3)CC2)cc2sccc21)c1ccccc1,-3,0.53,-1.8,nt,0.094,9
O=C(CSc1nnc(-c2ccncc2)n1-c1ccc(Cl)cc1)N1CCOCC1,-7,-0.46,0.29,nt,-1.1,8

# Bioassay records: PubChem BioAssay, several laboratories
